A selection: hits, their analogues and other compounds. The true share with any hit is near 2.7%.
RBBP9 inh = human RBBP9 inhibitors, primary screen, biochemical, fluorescence polarization, FP-Rh probe, HTS | AID 1515, 2009 | 220,000 compounds, 0.2% hits | inhibition, % at 7.94 µM | Serine hydrolase RBBP9 (Homo sapiens), O75884 | recombinant RBBP9;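 active means inhibition above the campaign mean of all tested compounds plus 3 SD, cut at about 14% in these data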;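 further: plate controls were DMSO wells with RBBP9 for no effect and wells lacking RBBP9 protein for full effect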
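Measured by: FP readout at 525/598 nm; material: recombinant human RBBP9; also added: Serine-hydrolase probe FP-Rh, 375 nM pre-mixing; medium: Tris buffer pH 8.0, NaCl, Pluronic; replication: one well per compound; doses: one concentration, 7.94 µM nominal, 0.794% DMSO; timing: preincubation 30 min plus labeling 45 min at 25 °C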
pPAFAH inh = pPAFAH enzyme inhibitors, primary screen, biochemical, fluorescence polarization, human; Platelet-activating factor acetylhydrolase (Homo sapiens), Q13093; recombinant pPAFAH, FP-rhodamine probe fluorescence polarization; inhibition, % at 3.39 µM; 330,000 compounds, 1.5% hits; AID 463082, 2010;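 active means inhibition above the mean inhibition across the screen plus 3 SD, cut at about 25% in these data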;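 further: inhibitors block binding of the rhodamine activity-based probe so polarization drops; 0% = enzyme with DMSO and 100% = wells lacking pPAFAH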
PAFAH1B2 FP inh = PAFAH1B2 enzyme inhibitors, primary screen, biochemical, fluorescence polarization, human | 340,000 compounds, 1.2% hits | recombinant PAFAH1B2, FP-rhodamine activity probe | inhibition, % at 3.39 µM;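 active means inhibition above the mean of all tested compounds plus 3 SD, cut at about 24% in these data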;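 further: 0% = enzyme with DMSO and 100% = wells lacking PAFAH1B2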
Target sequence (P68402 whole entry, looked up): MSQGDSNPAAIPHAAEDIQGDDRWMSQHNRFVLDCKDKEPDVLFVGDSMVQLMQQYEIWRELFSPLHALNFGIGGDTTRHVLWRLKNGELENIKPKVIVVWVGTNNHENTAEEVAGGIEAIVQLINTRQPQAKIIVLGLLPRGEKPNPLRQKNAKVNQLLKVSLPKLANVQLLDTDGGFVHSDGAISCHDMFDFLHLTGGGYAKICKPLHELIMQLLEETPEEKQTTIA
PAFAH1B3 FP inh = PAFAH1B3 enzyme inhibitors, primary screen, biochemical, fluorescence polarization, human; Platelet-activating factor acetylhydrolase IB subunit alpha1 (Homo sapiens), Q15102; recombinant PAFAH1B3, FP-rhodamine probe; inhibition, % at 3.39 µM; 340,000 compounds, 0.28% hits; AID 492972, 2010;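 active means inhibition above the screen-wide average of all tested compounds plus 3 SD, cut at about 25% in these data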;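 further: 0% = enzyme with DMSO only and 100% = wells lacking PAFAH1B3 protein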
Target sequence (Q15102 whole entry, looked up): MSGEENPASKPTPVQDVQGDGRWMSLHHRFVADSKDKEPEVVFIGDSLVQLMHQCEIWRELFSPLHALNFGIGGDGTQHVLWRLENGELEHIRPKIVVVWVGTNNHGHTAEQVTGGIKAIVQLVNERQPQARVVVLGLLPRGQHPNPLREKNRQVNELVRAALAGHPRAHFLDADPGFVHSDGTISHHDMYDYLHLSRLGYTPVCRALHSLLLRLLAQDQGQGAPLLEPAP
PAFAH2 inh = PAFAH2 enzyme inhibitors, primary screen, biochemical, fluorescence polarization, human. Platelet-activating factor acetylhydrolase 2, cytoplasmic (Homo sapiens), Q99487. recombinant PAFAH2, FP-rhodamine activity probe. inhibition, % at 3.39 µM. AID 492956, 2010. 340,000 compounds, 0.99% hits;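 active means inhibition above the mean over all tested compounds plus 3 SD, cut at about 30% in these data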;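 further: inhibitors block probe labeling of enzyme so polarization drops; 0% = enzyme with DMSO and 100% = wells lacking PAFAH2 protein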
Numbers without * were called inactive; · = no result given.

SMILES | RBBP9 inh | pPAFAH inh | PAFAH1B2 FP inh | PAFAH1B3 FP inh | PAFAH2 inh
NC1=C(Cl)C(=O)c2ccc(S(N)(=O)=O)cc2C1=O | · | · | 25* | 69* | 48*
COc1ccccc1NS(=O)(=O)c1ccc(C(=O)N2CCCCCC2)cc1 | · | 5 | 8 | 1 | 3
O=C(CSc1nnc(CNC(=O)C23CC4CC(CC(C4)C2)C3)n1-c1ccccc1)Nc1ccccc1 | -7 | -7 | 13 | -6 | 6
O=c1[nH]c2ccc(S(=O)(=O)Nc3ccc(Cl)cc3)cc2[nH]1 | · | 23 | 9 | 2 | 3
Cc1[nH]n(-c2ccccc2)c(=O)c1N=Nc1ccc2c(c1)OCCO2 | -8 | 4 | 5 | 10 | 13
N#Cc1cccc(S(=O)(=O)NNC(=O)C23CC4CC(CC(C4)C2)C3)c1 | · | 5 | 26* | 9 | 3
COc1ccc(Cl)cc1NC(=O)CN1CCc2ccccc2C1 | · | 6 | 4 | 1 | -5
C=C(CN(C)C)C(=O)c1ccc2c(c1)OCO2 | · | · | 8 | 12 | 3
Cc1cccc(Oc2sc(C(=O)c3ccccc3)c(N)c2C#N)c1 | -8 | 26* | 5 | 9 | 7
N#C/C(=C(/O)COC(=O)Cc1c[nH]c2ccccc12)c1nc2ccccc2[nH]1 | -5 | 25* | 4 | 4 | 9
O=C(Nc1sc(-c2ccccc2)cc1C(=O)O)c1ccccc1 | 2 | 24 | 32* | 9 | 15
Cn1c2ccccc2c2cc(/C=N/NC(=O)c3ccc(O)cc3O)ccc21 | · | 31* | 23 | 33* | -22
O=C(O)c1cccc(-n2cccc2/C=C/[N+](=O)[O-])c1 | -10 | 29* | 6 | 19 | 25
Cc1ccccc1NS(=O)(=O)c1ccc(C)c(NS(C)(=O)=O)c1C | 5 | 0 | 5 | 6 | -4
C[C@H](NS(=O)(=O)OCC(Cl)(Cl)Cl)C1CC1c1ccccc1 (stereo partly specified) | · | 26* | 32* | -7 | 5
O=c1[nH]nc(CNc2ccc(OC(F)(F)F)cc2)c2ccccc12 | 6 | 3 | 1 | 3 | -2
Cc1cccn2c(=O)c(C=NCc3ccco3)c(Nc3ccc(SC(F)F)cc3)nc12 | 2 | 34* | 2 | -1 | -5
O=C(CCCN1C(=O)/C(=C\c2ccccc2)SC1=S)Nc1ccc(O)cc1C(=O)O | · | 13 | 64* | 3 | 6
Nc1ccc(O)cc1 | · | 38* | · | · | ·
COc1ccc(OC)c(S(=O)(=O)NC(C)CCc2ccccc2)c1 (stereo unspecified) | · | 6 | 17 | 2 | 2
Cc1cccc(NC(=O)CNC(=O)C23CC4CC(CC(Cl)(C4)C2)C3)n1 | · | -9 | 18 | 4 | 3
O=C(COC(=O)c1cncc(Br)c1)Nc1ccc2c(c1)OCO2 | 3 | 7 | 6 | 6 | 23
COc1ccc(OCCCC(=O)NC(C)c2ccccc2)cc1 (stereo unspecified) | -2 | 2 | 2 | 1 | -8
N=C1/C(=C/c2ccc(OCc3ccccc3)cc2)C(=O)N=C2SC(CC(=O)N3CCOCC3)=NN12 | · | 9 | 28* | -2 | -2
CC(C)(C)c1[nH]nc2c1C(Cc1ccccc1)C(C#N)=C(N)O2 (stereo unspecified) | -7 | -1 | 40* | 4 | 1
CC(C)=CCC/C(C)=C/CNC(=O)CC1C[C@H](C(=O)N2CCOCC2)[C@@]2(C)c3[nH]c4ccccc4c3CCN2C1=O (stereo partly specified) | · | 7 | 7 | 2 | 9
CCOc1ncccc1C(=O)OCC(=O)Nc1c(C)cccc1C | -1 | 13 | 2 | 0 | 18
O=S(=O)(NCc1ccncc1)c1ccc(Br)s1 | -2 | -8 | 4 | -4 | 5
CCOc1ccc(OC(=O)NC(c2ccccc2)C(Cl)(Cl)Cl)cc1 (stereo unspecified) | -3 | 1 | 26* | 2 | 5
CCOC(=O)Cn1c(=O)oc2cc(S(=O)(=O)NC3CCCCC3)ccc21 | · | 6 | 5 | -8 | -1
